Assay outcomes from PubChem.
Rows were chosen to be rich in hits. Some 9.3% of all compounds tested hit in one or more screens of this group.
hDAT+cocaine: modulates human dopamine transporter uptake under cocaine | Q01959 | LLC-PK1 hDAT cells, [14C]-dopamine uptake with cocaine IC80; actives deviate in either direction | B-score at 10 µM | 1.3% of 110,000 active | AID 449768;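 active = Z score or B-score, a plate-position-corrected score, falls beyond the plate's 99.7% confidence bounds, in either direction; inactive = both scores lie inside the 99.7% bounds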;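 also: scored against the spread of the other compound wells on the same plate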
Target sequence (Q01959 whole entry, looked up): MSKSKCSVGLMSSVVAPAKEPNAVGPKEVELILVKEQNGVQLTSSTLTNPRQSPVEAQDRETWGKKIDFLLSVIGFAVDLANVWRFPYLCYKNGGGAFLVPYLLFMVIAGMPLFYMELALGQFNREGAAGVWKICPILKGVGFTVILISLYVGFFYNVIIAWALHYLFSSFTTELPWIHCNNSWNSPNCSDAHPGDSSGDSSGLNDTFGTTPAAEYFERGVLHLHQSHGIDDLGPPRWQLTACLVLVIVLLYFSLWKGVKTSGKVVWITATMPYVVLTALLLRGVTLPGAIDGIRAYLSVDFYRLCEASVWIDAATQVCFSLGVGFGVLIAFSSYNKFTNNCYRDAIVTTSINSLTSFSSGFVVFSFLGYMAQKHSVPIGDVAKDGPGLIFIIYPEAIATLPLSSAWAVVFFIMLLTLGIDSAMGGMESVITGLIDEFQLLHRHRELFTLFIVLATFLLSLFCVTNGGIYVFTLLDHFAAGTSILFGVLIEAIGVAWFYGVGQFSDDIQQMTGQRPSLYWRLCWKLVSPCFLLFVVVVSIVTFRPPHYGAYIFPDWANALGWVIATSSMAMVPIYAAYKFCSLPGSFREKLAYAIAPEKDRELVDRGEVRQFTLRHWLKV
Ecoli WT expand: growth inhibitors of E. coli BW25113 wild type; OD600 absorbance; growth inhibition, % at 100 µM; 0.15% of 98,000 active;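 active = growth inhibition above about 50% at one test dose, limit read from the data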;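 also: growth measured after 20 h incubation at 37 °C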
tolC growth inh: E. coli tolC mutant growth inhibition. E. coli BW25113 tolC mutant growth, OD615. growth inhibition, % at 10 µM (by protocol). 2.2% of 65,000 active. AID 573;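 active = growth inhibition at or above a cutoff equal to the mean over every tested compound plus 3 SD, cut at about 60% in these data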;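 also: growth measured after 20 h incubation at 37 °C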
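signal = optical density read at 615 nm | test system = E. coli ΔtolC::kan strain BW25113 | timing = 20 h compound exposure of bacteria at 37 °C | buffer or medium = LB medium plus 50 µg/mL kanamycin | compound dosing = 10 µM final, single dose | evaluation = % inhibition of E. coli growth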
PostGolgi ctrl: yeast control strain growth, post-Golgi counter-screen; inhibition, % at 10 µM; efflux-deficient yeast background strain, growth absorbance A615, 16 h; 5% of 98,000 active
PostGolgi yeast: growth inhibition of a yeast mutant, post-Golgi transport screen; post-Golgi transport phenotypic cell assay; inhibition, % at 10 µM; 0.9% of 98,000 active; AID 739;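 also: yeast cells grown in 1536-well plates; yeast grown about 18 h at 30C before absorbance read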
D1 allo mod: allosterically modulates the human D1 dopamine receptor | P21728 | HEK293 D1, CRE-luciferase, dopamine EC30 potentiation; actives deviate in either direction | B-score at 10 µM | 5.9% of 58,000 active | AID 641;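 active = luminescence count or its row- and column-corrected plate score outside the 99.7% band of the plate's sample wells, on either side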
Active calls of the source: *; · = not tested or not shown. Rule as the data show it, unless noted: active = inhibition above about 30%; inactive = the rest.

SMILES	hDAT+cocaine	Ecoli WT expand	tolC growth inh	PostGolgi ctrl	PostGolgi yeast	D1 allo mod
Cc1cc(C(=O)CSc2nc3ccccc3o2)c(C)n1C1CC1	-0.99	-6	76*	23	3	-0.69
Cc1ccc(-c2nnc(Nc3ccccc3)c3ccccc23)cc1S(=O)(=O)NCC1CCCO1 (stereo not drawn)	0.24	-8	·	7	-8	·
CCOC(=O)C1CCN(CC(O)COc2ccc(C(C)(C)C)cc2)CC1 (stereo not drawn)	0.054	22	-1	59*	29	-0.024
COC(=O)c1ccc(C(NC(=O)OCc2ccccc2)/C(F)=C/[C@@H](C)C(=O)NCc2ccc(OC)c(OC)c2)cc1 (stereo partly drawn)	-0.49	·	·	·	·	·
O=[N+]([O-])c1c(C(Cl)Cl)nn(-c2ccccc2)c1N1CCCC1	0.97	6	·	31*	-1	·
O=C(Cc1ccccc1)NCC(=O)N1CCCCCC1	-0.31	0	·	12	-10	·
COc1ccc(-c2c(C#N)c(N)nc3c2CCc2ccccc2-3)cc1OC	0.83	-13	·	44*	-1	·
O=C(Nc1nc(SCc2ccc(F)cc2)ns1)c1ccco1	0.011	·	81*	·	·	-0.66
C=CCn1c(SCC(=O)c2ccc(OC)cc2)nnc1C(C)NC(=O)c1cccs1 (stereo not drawn)	0.62	-2	12	15	-9	0.78
CCCCc1c(C)nn(-c2nnc3c4ccccc4n(CC)c3n2)c1C	1.1	0	75*	58*	4	-1.4
COc1ccc2nc(NC(=O)CSc3nc4cccnc4n3C)sc2c1	0.37	-10	6	-6	-8	·
Cc1sc(NC(=O)c2ccco2)c(CN2CCN(c3ccccn3)CC2)c1C	1.1	-6	63*	30	-5	1.5
c1ccc(-c2ccc(-c3ccccn3)nn2)nc1	·	21	9	2	-6	-8.7*
O=C(Nc1ccc2oc(Cc3ccc(Cl)cc3)nc2c1)c1cccnc1	0.15	-15	69*	4	5	-1.4
Cc1cc(C)c2nc(Cl)c(CN(Cc3ccco3)C(=O)Nc3ccccc3C)cc2c1	-0.34	-22	·	34*	7	·
CC(=O)c1ccc(NC(=O)c2cn(-c3ccccc3)nc2-c2ccncc2)cc1	-0.93	·	·	·	·	·
COc1ccc(N2CCN(c3oc(-c4ccco4)nc3C#N)CC2)cc1	-0.65	8	34	-3	32*	0.63
Cc1cc(C)n(-c2cc(N3CCOCC3)nc(-c3ccccc3)n2)n1	0.46	1	-2	42*	0	0.36
Cc1cnnn1-c1ccc(C(=O)CCl)cc1	·	98*	·	6	9	·
COCCNC(=S)NC12CC3CC(CC(C3)C1)C2	-0.35	0	·	19	2	·
CCOC(=O)C1CCCN(C/C(O)=C(\C#N)c2nc(-c3ccccc3)cs2)C1 (stereo not drawn)	0.03	2	6	11	-9	-0.13
Cc1ccc(NC(=O)CN2C(=O)NC3(CCc4ccccc43)C2=O)cc1Cl (stereo not drawn)	-1.2	10	·	22	-8	·
O=C(COc1ccc(Cl)cc1)Nc1nc(-c2cccs2)cs1	-0.69	-10	69*	22	8	-0.048
C/C(CC(=O)Nc1ccccn1)=N\NC(=O)C(=O)Nc1ccccc1C	3.2*	-3	·	14	-2	·
COc1ccccc1NC(=O)CN1CCC(C(=O)c2ccc(F)cc2)CC1	·	5	·	32*	-5	·
SMILES	hDAT+cocaine	Ecoli WT expand	tolC growth inh	PostGolgi ctrl	PostGolgi yeast	D1 allo mod
COc1ccc2cc3cc(C(=O)NC(C)C)oc3nc2c1	-8.2*	-5	·	-4	-5	·
Cc1nn(-c2ccccc2)c2c1C(O)n1c(nc3ccccc31)S2 (stereo not drawn)	-0.35	3	17	20	-4	2.5
Cn1c(N2CCOCC2)nc2c1c(=O)n(Cc1ccc(Cl)c(Cl)c1)c(=O)n2C	1.3	-3	5	40*	-10	·
CCCc1cc(C(=O)N2CCN(c3ccccc3C)CC2)cs1	0.5	-1	100*	38*	-10	-0.57
Cc1cccc2cc(CN(Cc3ccc(F)cc3)C(=O)C(F)(F)F)c3nnnn3c12	-0.85	·	·	·	·	·
Cc1cc(CNC(=O)C2(C(F)(F)F)C/C(=C\Cc3ccccc3)CCCO2)nn1C (stereo not drawn)	-0.74	·	·	·	·	·
CC1CC(C)CN(C(=O)c2ccccc2Nc2ccc(SC(F)F)cc2)C1 (stereo not drawn)	0.051	1	·	9	-6	·
CCOC(=O)N1CCN(C(=O)C(NC(=O)C2CCC(C)CC2)C(C)C)CC1 (stereo not drawn)	1.1	3	-6	-6	0	-0.031
CCOC(=O)c1cc2oc(C)cc2n1CC(=O)OC1CCCCC1	0.35	6	74*	12	-7	-0.76
CCOC(=O)c1nc(Nc2ccccc2)c2ccccc2n1	-0.0073	1	·	10	0	·
COc1ccc2nc(NC(=O)c3cc(C)oc3C)sc2c1	0.79	·	·	·	·	·
O=C(c1ccco1)N1CCN(C(=O)C2CCCc3c2[nH]c2ccc(Cl)cc32)CC1 (stereo not drawn)	1.1	0	15	23	-6	0.22
CCN(CC)S(=O)(=O)c1ccc(C(=O)OCn2nnc3ccccc3c2=O)cc1	-0.84	-14	23	78*	89*	-1
CC(C)CC(c1nnnn1Cc1cccs1)N1CCN(c2nc3ccccc3s2)CC1 (stereo not drawn)	-0.0094	·	·	·	·	·
CC(C)(C)n1nnnc1CN(Cc1ccco1)Cc1cc2cc3c(cc2[nH]c1=O)OCO3	1.5*	-1	-1	1	-3	0.65
CCCCCC/C(C)=C1/SC(=S)NC1=O	0.75	14	·	55*	-3	·
CC1(NC(=O)N2CCCCC2)CCS(=O)(=O)C1 (stereo not drawn)	0.46	6	-12	1	4	-0.13
CCN(CC)C(=O)CN1C(=O)C2(OCC(C)(c3ccccc3)CO2)c2ccccc21 (stereo not drawn)	0.44	-10	38	31*	12	0.017
Cc1cc(C)n(-c2c(F)c(F)c(CN3CCOCC3)c(F)c2F)n1	-0.61	4	-20	6	0	-1.8
COc1ccc(CCNC(=O)C/C(C)=N/NC(=O)c2ccc(N)cc2)cc1OC	-3.1*	-9	·	11	8	·
CCCn1c(SCc2cc(=O)[nH]c3ccccc23)nc2c1c(=O)n(C)c(=O)n2C	-0.33	·	-20	·	·	6*
O=C(COc1ncnc2scc(-c3ccc(Cl)cc3)c12)NCc1ccco1	-0.2	-1	·	16	-5	·
CN1C(=O)OC(C)(CCc2ccccc2)C1(C)O (stereo not drawn)	-0.9	-1	10	3	-3	0.25
CCCCOc1ccccc1NC(=O)CC1SC(=NCC)N(CC)C1=O (stereo not drawn)	0.0055	5	10	-1	14	·
COc1ccc(Cl)cc1NC(=O)Nc1cccc([N+](=O)[O-])c1C	-0.64	-7	·	42*	2	·
CCOC(=O)N1CCN(CCC(=O)Nc2ccc(OC(F)(F)F)cc2)CC1	-0.88	3	7	6	8	-0.49
Clc1ccc(/C=C/c2nc3ccccc3[nH]2)cc1	-0.32	-1	·	14	4	·
O=C1CCCC2=C1C(c1ccsc1)CC(=O)N2c1nnc(SCc2ccccc2)s1 (stereo not drawn)	0.099	-10	·	37*	4	·
